Measured values: ChEMBL document CHEMBL3098087, “Synthesis and evaluation of (-)- and (+)-[¹¹C]galanthamine as PET tracers for cerebral acetylcholinesterase imaging” (Bioorg Med Chem, 2014)

Assays:
Striatum [1] = test: Biodistribution in ddY mouse striatum at 3.7 MBq, iv after 30 mins by gamma counting; assay type: ADME, organism-based; settings: in vivo, 0.5 h
Outline: (§1)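 ddY male mice, seven weeks old, 20–25 g, received 3.7 MBq of tracer. Five animals per time point, up to 60 min, were killed by exsanguination. Blood and brain, or striatum and cerebellum, were excised, weighed and gamma-counted. Uptake is expressed as %ID/g of tissue.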

Cerebellum = test: Biodistribution in ddY mouse cerebellum at 3.7 MBq, iv after 30 mins by gamma counting; assay type: ADME, organism-based; settings: in vivo, 0.5 h; outline: as §1
Brain [2] = test: Biodistribution in ddY mouse brain at 3.7 MBq, iv after 10 mins by gamma counting; assay type: ADME, organism-based; settings: in vivo; outline: as §1
Brain [3] = test: Biodistribution in ddY mouse brain at 74 MBq, iv after 10 to 30 mins by PET analysis; settings: in vivo
Striatum [4] = test: Drug uptake in Wistar rat striatum at 10 mM after 30 mins by autoradiography analysis counting in presence of donepezil; assay type: ADME, tissue-based; settings: 0.5 h, 10000 µM
Striatum [5] = test: Biodistribution in ddY mouse striatum at 3.7 MBq, iv by gamma counting in presence of donepezil; settings: in vivo
Striatum [6] = test: Drug uptake in Wistar rat striatum at 2.2 […]/200 uL after 30 mins by autoradiography analysis; assay type: ADME, tissue-based; settings: in vitro, 0.5 h
Outline: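 Coronal brain sections (20 µm) from male Wistar rats were thaw-mounted on silane-coated slides. Sections were incubated with tracer in binding buffer for 30 min at 4°C, then washed with ice-cold buffer and water. They were exposed to imaging plates for 6 h alongside calibrated 11C standards.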

`COc1ccc2c3c1O[C@@H]1C[C@H](O)C=C[C@]31CCN([11CH3])C2` showed a Drug uptake (Striatum [1]) of 1.5 % ID/g, a Drug uptake (Cerebellum) of 1.5 % ID/g and a Drug uptake (Brain [2]) of 2.1 % ID/g.
For `COc1ccc2c3c1O[C@H]1C[C@@H](O)C=C[C@@]31CCN([11CH3])C2`, the Drug uptake (Brain [3]) was “Active”, the Drug uptake (Striatum [4]) was “Not Active” and the Drug uptake (Striatum [1]) was 2.1 % ID/g. The Drug uptake (Cerebellum) was 1.7 % ID/g, the Drug uptake (Striatum [5]) was 1.3 % ID/g and the Drug uptake (Brain [2]) was 2.1 % ID/g. For the same compound, the Drug uptake (Striatum [6]) was “Active”.
